ChEMBL document CHEMBL4038306, “Development of an Aryloxazole Class of Hepatitis C Virus Inhibitors Targeting the Entry Stage of the Viral Replication Cycle” (J Med Chem, 2017)

Columns and labels:
[1] = AUClast in CD-1 mouse plasma at 10 mg/kg, ip administered as single dose after 24 hrs by UPLC-MS/MS method; format: ADME, organism-based
Method in brief: (§1)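 Adult male CD-1 mice (25–39 g), one i.p. dose of 0.1, 1 or 10 mg/kg. […] Drug levels measured by UPLC–MS/MS and reported as means ± SEM. […] Serum ALT was also monitored.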

[2] = Cmax in CD-1 mouse liver at 1 mg/kg, ip administered as single dose after 24 hrs by UPLC-MS/MS method; format: ADME, organism-based; parameters: dose 1 mg/kg, route intraperitoneal; method in brief: as §1
[3] = Cmax in CD-1 mouse liver at 0.1 mg/kg, ip administered as single dose after 24 hrs by UPLC-MS/MS method; format: ADME, organism-based; parameters: dose 0.1 mg/kg, route intraperitoneal; method in brief: as §1
[4] = test system: Plasma; test: Tmax in CD-1 mouse plasma at 0.1 mg/kg, ip administered as single dose after […] by UPLC-MS/MS method; format: ADME, organism-based; details: in vivo
[5] = Ratio of Cmax in CD-1 mouse liver to plasma at 1 mg/kg, ip administered as single dose after 24 hrs; format: ADME, organism-based
Method in brief: (§2)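 Adult male CD-1 mice (25–39 g) received one intraperitoneal dose. Plasma and liver were sampled at set time points, n = 3 mice per time point. Compound levels were measured by UPLC–MS/MS.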

[6] = AUClast in CD-1 mouse liver at 10 mg/kg, ip administered as single dose after 24 hrs by UPLC-MS/MS method; format: ADME, organism-based; method in brief: as §1
[7] = test system: Plasma; test: AUC (infinity) in CD-1 mouse plasma at 0.1 mg/kg, ip administered as single dose after […] by UPLC-MS/MS method; format: ADME, organism-based; parameters: dose 0.1 mg/kg, time infinity, route intraperitoneal; details: in vivo
[8] = Tmax in CD-1 mouse liver at 10 mg/kg, ip administered as single dose after 24 hrs by UPLC-MS/MS method; format: ADME, organism-based; method in brief: as §1
[9] = Cmax in CD-1 mouse liver at 0.1 mg/kg, ip administered as single dose after […] by UPLC-MS/MS method; format: ADME, organism-based; parameters: dose 0.1 mg/kg, route intraperitoneal
[10] = Tmax in CD-1 mouse liver at 1 mg/kg, ip administered as single dose after 24 hrs by UPLC-MS/MS method; format: ADME, organism-based; method in brief: as §1
[11] = AUClast in CD-1 mouse liver at 0.1 mg/kg, ip administered as single dose after 24 hrs by UPLC-MS/MS method; format: ADME, organism-based; method in brief: as §1
[12] = Drug uptake in CD-1 mouse liver at 1 mg/kg, ip administered as single dose after 24 hrs by UPLC-MS/MS method; format: ADME, organism-based; details: read-out: Drug uptake; method in brief: as §1
[13] = AUClast in CD-1 mouse liver at 0.1 mg/kg, ip administered as single dose after […] by UPLC-MS/MS method; format: ADME, organism-based
[14] = AUClast in CD-1 mouse plasma at 1 mg/kg, ip administered as single dose after 24 hrs by UPLC-MS/MS method; format: ADME, organism-based; method in brief: as §1
[15] = Ratio of Cmax in CD-1 mouse liver to plasma at 0.1 mg/kg, ip administered as single dose after 24 hrs; format: ADME, organism-based; method in brief: as §2
[16] = Ratio of AUClast in CD-1 mouse liver to plasma at 0.1 mg/kg, ip administered as single dose after 24 hrs; format: ADME, organism-based; details: read-out: Ratio AUC
Method in brief: (§3)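 Adult male CD-1 mice (25–39 g), n = 3 per sampling time point, given one i.p. dose (0.1, 1 or 10 mg/kg). Plasma and liver levels measured by UPLC–MS/MS. […] Serum ALT was monitored alongside.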

[17] = Cmax in CD-1 mouse plasma at 0.1 mg/kg, ip administered as single dose after 24 hrs by UPLC-MS/MS method; format: ADME, organism-based; parameters: dose 0.1 mg/kg, route intraperitoneal; method in brief: as §1
[18] = Ratio of Cmax in CD-1 mouse liver to plasma at 0.1 mg/kg, ip administered as single dose after […]; format: ADME, organism-based; details: liver and plasma
[19] = Ratio of AUClast in CD-1 mouse liver to plasma at 0.1 mg/kg, ip administered as single dose after […]; format: ADME, organism-based; details: read-out: Ratio AUC
[20] = Tmax in CD-1 mouse plasma at 1 mg/kg, ip administered as single dose after 24 hrs by UPLC-MS/MS method; format: ADME, organism-based; method in brief: as §1
[21] = Ratio of AUC (infinity) in CD-1 mouse liver to plasma at 0.1 mg/kg, ip administered as single dose after […]; format: ADME, organism-based; details: read-out: Ratio AUC
[22] = Permeability of the compound by PAMPA; format: physicochemical; details: read-out: permeability
Method in brief: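 Passive diffusion measured by stirred double-sink PAMPA; permeability expressed in 10⁻⁶ cm/s.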

[23] = Cmax in CD-1 mouse plasma at 10 mg/kg, ip administered as single dose after 24 hrs by UPLC-MS/MS method; format: ADME, organism-based; parameters: dose 10 mg/kg, route intraperitoneal; method in brief: as §1
[24] = Drug uptake in CD-1 mouse liver at 0.1 mg/kg, ip administered as single dose after 5 mins by UPLC-MS/MS method; format: ADME, organism-based; details: read-out: Drug uptake; method in brief: as §1
[25] = test system: Plasma; test: Cmax in CD-1 mouse plasma at 0.1 mg/kg, ip administered as single dose after […] by UPLC-MS/MS method; format: ADME, organism-based; parameters: dose 0.1 mg/kg, route intraperitoneal; details: in vivo
[26] = Ratio of Cmax in CD-1 mouse liver to plasma at 10 mg/kg, ip administered as single dose after 24 hrs; format: ADME, organism-based; method in brief: as §2
[27] = Tmax in CD-1 mouse liver at 0.1 mg/kg, ip administered as single dose after 24 hrs by UPLC-MS/MS method; format: ADME, organism-based; method in brief: as §1
[28] = Cmax in CD-1 mouse liver at 10 mg/kg, ip administered as single dose after 24 hrs by UPLC-MS/MS method; format: ADME, organism-based; parameters: dose 10 mg/kg, route intraperitoneal; method in brief: as §1
[29] = Tmax in CD-1 mouse liver at 0.1 mg/kg, ip administered as single dose after […] by UPLC-MS/MS method; format: ADME, organism-based
[30] = AUClast in CD-1 mouse plasma at 0.1 mg/kg, ip administered as single dose after […] by UPLC-MS/MS method; format: ADME, organism-based
[31] = Cmax in CD-1 mouse plasma at 1 mg/kg, ip administered as single dose after 24 hrs by UPLC-MS/MS method; format: ADME, organism-based; parameters: dose 1 mg/kg, route intraperitoneal; method in brief: as §1
[32] = Tmax in CD-1 mouse plasma at 10 mg/kg, ip administered as single dose after 24 hrs by UPLC-MS/MS method; format: ADME, organism-based; method in brief: as §1
[33] = Ratio of AUClast in CD1 mouse liver to plasma at 10 mg/kg, ip administered as single dose after 24 hrs; format: ADME, organism-based; details: CD-1, mouse, read-out: Ratio AUC; method in brief: as §3
[34] = AUClast in CD-1 mouse plasma at 0.1 mg/kg, ip administered as single dose after 24 hrs by UPLC-MS/MS method; format: ADME, organism-based; method in brief: as §1
[35] = Tmax in CD-1 mouse plasma at 0.1 mg/kg, ip administered as single dose after 24 hrs by UPLC-MS/MS method; format: ADME, organism-based; method in brief: as §1
[36] = Ratio of AUClast in CD-1 mouse liver to plasma at 1 mg/kg, ip administered as single dose after 24 hrs; format: ADME, organism-based; details: read-out: Ratio AUC; method in brief: as §3
[37] = AUClast in CD-1 mouse liver at 1 mg/kg, ip administered as single dose after 24 hrs by UPLC-MS/MS method; format: ADME, organism-based; method in brief: as §1

AUC(0-t) at 24 h [1]: 17.6 µM·h
Cmax [2]: 9820 nM
Cmax [3]: 1110 nM
Tmax [4]: 4.98 min
Kp at 24 h [5]: 67
AUC(0-t) at 24 h [6]: 719 µM·h
AUC [7]: 0.0639 µM·h
Tmax [8]: 7 h
Cmax at […] [9]: 1110 nM
Tmax [10]: 4 h
AUC(0-t) at 24 h [11]: 19.7 µM·h
concentration at 24 h [12]: 3330 to 9820 nM
AUC(0-t) at […] [13]: 52.3 µM·h
AUC(0-t) at 24 h [14]: 0.88 µM·h
Kp at 24 h [15]: 126
Kp at 24 h [16]: 399
Cmax [17]: 8.76 nM
Kp at […] [18]: 126
Kp at […] [19]: 448
Tmax [20]: 0.25 h
Kp at […] [21]: 510
Papp [22]: 522 ×10⁻⁶ cm/s
Cmax [23]: 4740 nM
concentration at 5 min [24]: 390 nM
Cmax [25]: 8.76 nM
Kp at 24 h [26]: 7
Tmax [27]: 7 h
Cmax [28]: 34500 nM
Tmax at […] [29]: 7 h
AUC(0-t) at […] [30]: 0.117 µM·h
Cmax [31]: 146 nM
Tmax [32]: 4.98 min
Kp at 24 h [33]: 41
AUC(0-t) at 24 h [34]: 0.0494 µM·h
Tmax [35]: 4.98 min
Kp at 24 h [36]: 224
AUC(0-t) at 24 h [37]: 197 µM·h
SMILES: Cc1oc(-c2ccc(Cl)c(Cl)c2)nc1CN1CCC(C(=O)NCCCN2C[C@H](C)C[C@H](C)C2)CC1
